From ChEMBL document CHEMBL1126074, “(+-)-carbocyclic 5'-nor-2'-deoxyguanosine and related purine derivatives: synthesis and antiviral properties” (1992)
In brackets after ≈: the same amount, converted by molar mass.

How the values were obtained:
Format in all cases: functional
HEL [1] = experiment: Concentration required to reduce CMV(Davis) plaque formation by 50% at 20 plaque forming units(PFU) in human embryonic lung (HEL) cell cultures.
Outline: (§1)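 Human embryonic lung (HEL) cell cultures were infected with 20 or 100 plaque forming units of CMV, as specified per column. Endpoint: concentration reducing plaque formation by 50%.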

HEL [2] = experiment: Concentration required to reduce VZV-YS/R-TK- plaque formation by 50% in human embryonic lung (HEL) cell cultures.
[3] = Concentration required to reduce vesicular stomatitis virus(VSV) induced cytopathogenicity by 50% in ESM(embryonic skin muscle) cell cultures.; conditions: Homo sapiens
Outline: (§2)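 Embryonic skin muscle (ESM) cell cultures were infected at a virus input of 100 CCID50, where 1 CCID50 is the infective dose for 50% of cultures. Endpoint: concentration reducing virus-induced cytopathogenicity by 50%.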

[4] = Concentration required to cause a microscopically detectable alteration of normal ESM cell morphology.; conditions: Homo sapiens
[5] = Concentration required to reduce vaccinia virus(VV) induced cytopathogenicity by 50% in ESM(embryonic skin muscle) cell cultures.; conditions: Homo sapiens; outline: as §2
[6] = Concentration required to reduce HSV-2(G) induced cytopathogenicity by 50% in ESM(embryonic skin muscle) cell cultures.; conditions: Homo sapiens; outline: as §2
HEL [7] = experiment: Concentration required to reduce VZV-07/1-TK- plaque formation by 50% in human embryonic lung (HEL) cell cultures.
HEL [8] = experiment: Concentration required to reduce CMV (Davis) plaque formation by 50% at 100 plaque forming units(PFU) in human embryonic lung (HEL) cell cultures.; outline: as §1
HEL [9] = experiment: Concentration required to reduce human embryonic lung (HEL) cell growth by 50%.; conditions: read-out: MCC
HEL [10] = experiment: Concentration required to reduce CMV(AD-169) plaque formation by 50% in human embryonic lung (HEL) cell cultures.; outline: as §1
HEL [11] = experiment: Concentration required to reduce varicella zoster virus(VZV)OKA plaque formation by 50% at 20 plaque forming units(PFU) in human embryonic lung (HEL) cell cultures.
[12] = Concentration required to reduce HSV-1 thymidine kinase deficient (TK-)(VMW 1837) induced cytopathogenicity in by 50% ESM(embryonic skin muscle) cell cultures.; conditions: Homo sapiens; outline: as §2
HEL [13] = experiment: Concentration required to reduce varicella zoster virus (VZV)YS-TK-PFU plaque formation by 50% in human embryonic lung (HEL) cell cultures.
[14] = Concentration required to reduce HSV-1 thymidine kinase deficient (TK-)(B2006) induced cytopathogenicity by 50% in ESM(embryonic skin muscle) cell cultures.; conditions: Homo sapiens; outline: as §2
[15] = Concentration required to reduce HSV-1(KOS) induced cytopathogenicity by 50% in ESM(embryonic skin muscle) cell cultures.; conditions: Homo sapiens; outline: as §2

**Q.** What does the source list for `Nc1ncnc2c1ncn2[C@H]1C[C@@H](O)[C@@H](O)C1`?
**A.** MIC (HEL [1]): 200 µg/mL (≈ 850 µM); MIC (HEL [2]): 47 µg/mL (≈ 200 µM); MIC [3]: > 200 µg/mL; MCC [4]: > 400 µg/mL; MIC [5]: > 100 µg/mL; MIC [6]: > 200 µg/mL; MIC (HEL [7]): 24 µg/mL (≈ 102 µM); MIC (HEL [8]): 200 µg/mL (≈ 850 µM); CC50 (50% cell growth inhibitory concentration) (HEL [9]): 110 µg/mL (≈ 468 µM); MIC (HEL [10]): 200 µg/mL (≈ 850 µM); MIC (HEL [11]): 24 µg/mL (≈ 102 µM); MIC [12]: 100 µg/mL (≈ 425 µM); MIC (HEL [13]): 25 µg/mL (≈ 106 µM); MIC [14]: 70 µg/mL (≈ 298 µM); MIC [15]: > 200 µg/mL

**Q.** What does the source list for `Nc1nc(O)c2ncn([C@H]3C[C@@H](O)[C@@H](O)C3)c2n1`?
**A.** MIC (HEL [1]): 270 µg/mL (≈ 1070 µM); MIC (HEL [2]): 192 µg/mL (≈ 764 µM); MIC [3]: > 400 µg/mL; MCC [4]: > 400 µg/mL; MIC [5]: 300 µg/mL (≈ 1190 µM); MIC [6]: 300 µg/mL (≈ 1190 µM); MIC (HEL [7]): 164 µg/mL (≈ 653 µM); MIC (HEL [8]): 250 µg/mL (≈ 995 µM); CC50 (50% cell growth inhibitory concentration) (HEL [9]): 196 µg/mL (≈ 780 µM); MIC (HEL [10]): 250 µg/mL (≈ 995 µM); MIC (HEL [11]): 90 µg/mL (≈ 358 µM); MIC [12]: 150 µg/mL (≈ 597 µM); MIC (HEL [13]): 91 µg/mL (≈ 362 µM); MIC [14]: 300 µg/mL (≈ 1190 µM); MIC [15]: 300 µg/mL (≈ 1190 µM)

**Q.** With `Nc1nc(N)c2ncn([C@H]3C[C@@H](O)[C@@H](O)C3)c2n1` as the compound, how does the MIC (HEL [1]) read?
**A.** The MIC was 70 µg/mL (≈ 280 µM).

**Q.** And the MIC (HEL [2])?
**A.** Its MIC is 89 µg/mL (≈ 356 µM).

**Q.** What about the MIC [3] of the same compound?
**A.** The MIC was over 200 µg/mL.

**Q.** What about the MCC [4] of the same compound?
**A.** The MCC was over 400 µg/mL.

**Q.** What about the MIC [5] of the same compound?
**A.** The MIC was over 150 µg/mL.

**Q.** And the MIC [6]?
**A.** Its MIC is 200 µg/mL (≈ 799 µM).

**Q.** And the MIC (HEL [7])?
**A.** The MIC was 70 µg/mL (≈ 280 µM).

**Q.** And the MIC (HEL [8])?
**A.** The MIC was 70 µg/mL (≈ 280 µM).

**Q.** What about the CC50 (50% cell growth inhibitory concentration) (HEL [9]) of the same compound?
**A.** Its CC50 (50% cell growth inhibitory concentration) is 139 µg/mL (≈ 555 µM).

**Q.** And the MIC (HEL [10])?
**A.** Its MIC is 70 µg/mL (≈ 280 µM).

**Q.** And the MIC (HEL [11])?
**A.** Its MIC is 70 µg/mL (≈ 280 µM).

**Q.** What about the MIC [12] of the same compound?
**A.** The MIC was 150 µg/mL (≈ 599 µM).

**Q.** What about the MIC (HEL [13]) of the same compound?
**A.** Its MIC is 200 µg/mL (≈ 799 µM).

**Q.** What about the MIC [14] of the same compound?
**A.** The MIC was 100 µg/mL (≈ 400 µM).

**Q.** And the MIC [15]?
**A.** The MIC was over 200 µg/mL.

**Q.** Which results are given for `O=c1[nH]c(=O)n([C@H]2C[C@H](O)[C@@H](CO)O2)cc1/C=C/Br` [BRIVUDINE]?
**A.** MIC (HEL [2]): > 10 µg/mL; MIC [3]: > 400 µg/mL; MCC [4]: > 400 µg/mL; MIC [5]: 1 µg/mL (≈ 3 µM); MIC [6]: 10 µg/mL (≈ 30 µM); MIC (HEL [7]): > 10 µg/mL; MIC (HEL [11]): 0.001 µg/mL (≈ 0.003 µM); MIC [12]: 10 µg/mL (≈ 30 µM); MIC (HEL [13]): 0.0007 µg/mL (≈ 0.0021 µM); MIC [14]: 100 µg/mL (≈ 300 µM); MIC [15]: 0.07 µg/mL (≈ 0.21 µM)

**Q.** What does the source list for `Nc1nc2c(ncn2COC(CO)CO)c(=O)[nH]1` [GANCICLOVIR]?
**A.** MIC (HEL [1]): 0.8 µg/mL (≈ 3.13 µM); MIC (HEL [8]): 0.3 µg/mL (≈ 1.18 µM); MIC (HEL [11]): 3 µg/mL (≈ 11.8 µM)

**Q.** Which MIC [3] does the source give for `NC(=O)c1ncn([C@@H]2O[C@H](CO)[C@@H](O)[C@H]2O)n1` [RIBAVIRIN] here?
**A.** The MIC was 150 µg/mL (≈ 614 µM).

**Q.** What about the MCC [4] of the same compound?
**A.** Its MCC is over 400 µg/mL.

**Q.** And the MIC [5]?
**A.** Its MIC is 70 µg/mL (≈ 287 µM).

**Q.** What about the MIC [6] of the same compound?
**A.** The MIC was over 400 µg/mL.

**Q.** And the MIC [12]?
**A.** Its MIC is 40 µg/mL (≈ 164 µM).

**Q.** What about the MIC [14] of the same compound?
**A.** The MIC was 300 µg/mL (≈ 1230 µM).

**Q.** What about the MIC [15] of the same compound?
**A.** The MIC was over 400 µg/mL.
